CAL PDZ FP-1 = human CAL PDZ-peptide interaction inhibition; AID 504414; Q9HD26; inhibition, % at 20 µM; purified CAL PDZ, TMR-peptide fluorescence polarization, 1 h; 330,000 compounds, 0.02% hits;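 active means highest replicate inhibition of at least 40%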;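 further: plate controls were DMSO neutral control wells for no effect and unlabeled competitor peptide control wells for full effect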
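Material: tagged CAL PDZ protein CerCALP, purified; buffer or medium: sodium phosphate/NaCl buffer pH 7.4 with TCEP, IgG, Thesit; also added: fluorescent TMR peptide probe; schedule: 1 h incubation at room temperature before polarization reading; technique: fluorescence polarization from S- and P-plane intensities, G-factor corrected; control set: unlabelled peptide and DMSO controls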
ARNT TACC3 PPI = disrupts binding between human ARNT and TACC3; AID 623870; inhibition, % at 9.99 µM; Q9Y6A5; AlphaScreen His-ARNT PAS-B/GST-TACC3 binding, luminescence; TACC3 fragment carries E629A point mutation; 390,000 compounds, 0.66% hits;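 active means mean inhibition of replicates at least 50% and at least half of replicates each reaching 50%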;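 further: 0% = complete ARNT plus TACC3 wells and 100% = ARNT alone without TACC3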
CAL PDZ FP-2 = CAL PDZ (human) peptide binding inhibition; Q9HD26; purified CAL PDZ, TMR-peptide fluorescence polarization, 1 h; inhibition, % at 24.9 µM; 300,000 compounds, 0.92% hits;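 active means mean inhibition of at least 30% with at least half of replicates also reaching 30%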;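 further: 0% = DMSO neutral control and 100% = excess unlabeled competitor peptide PRC23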
SR-BI DiI-HDL act = SR-BI HDL lipid transfer activation; CHO ldlA[mSR-BI] cells, DiI-HDL uptake fluorescence, 3 h; 100 = double the neutral-control signal; 320,000 compounds, 0.096% hits; activation, % at 12.5 µM;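 active means mean replicate activation of at least 60% and every replicate at or above 60%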;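 further: 0% = median plate neutral-control signal and 100% = twice that signal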
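system = CHO ldlA[mSR-BI] cells, LDL receptor-null, SR-BI overexpressing | medium = Ham's F12 with 0.5% BSA, HEPES 25 mM, pH 7.4 | probe or stimulus = DiI-HDL 10 µg/mL | compound dosing = single-point compound dose | incubation = compound exposure 3 h, 37 °C | technique = DiI fluorescence, bottom read | read-out = cell-associated DiI fluorescence as measure of HDL uptake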
miR-122 sensor = blocks miR-122 activity in Huh7 sensor cells. Huh7 miR-122 Renilla luciferase sensor, 48 h; neutral wells = 0, positive control = 100. activation (reporter increase), % at 12.5 µM. 340,000 compounds, 0.3% hits. AID 602342;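 active means mean replicate activation score at least 90 and every replicate individually at or above 90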;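 further: higher luciferase means less miR-122 activity so hits act as miR-122 inhibitors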
SR-BI DiI inh = blocks mouse SR-BI lipid uptake from DiI-HDL | ldlA[mSR-BI] CHO cells, DiI-HDL uptake fluorescence, 3 h | inhibition, % at 12.5 µM | 320,000 compounds, 0.96% hits | AID 488896;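 active means mean replicate inhibition of at least 70% and a set share of replicates each scoring 70 or more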;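 further: 0% = median of neutral control wells and 100% = median of positive control wells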
Target sequence (Q61009 whole entry, looked up): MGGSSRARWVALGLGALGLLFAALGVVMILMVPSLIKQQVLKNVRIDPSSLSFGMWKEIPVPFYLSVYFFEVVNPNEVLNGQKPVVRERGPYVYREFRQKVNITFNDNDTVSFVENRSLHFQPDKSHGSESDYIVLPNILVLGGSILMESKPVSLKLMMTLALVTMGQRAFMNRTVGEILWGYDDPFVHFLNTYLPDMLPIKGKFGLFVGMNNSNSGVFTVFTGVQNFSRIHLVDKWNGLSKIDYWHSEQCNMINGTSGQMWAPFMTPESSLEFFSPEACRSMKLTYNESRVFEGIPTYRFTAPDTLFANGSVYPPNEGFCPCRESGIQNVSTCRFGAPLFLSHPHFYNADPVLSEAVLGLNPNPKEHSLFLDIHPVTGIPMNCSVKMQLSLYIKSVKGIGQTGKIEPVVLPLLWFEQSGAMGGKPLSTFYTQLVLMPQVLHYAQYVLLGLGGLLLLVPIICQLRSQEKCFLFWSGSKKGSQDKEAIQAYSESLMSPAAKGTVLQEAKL
ARNT Alpha ctr-1 = AlphaScreen artifact in ARNT/TACC3 counter-screen; shares compounds with ARNT TACC3 PPI; His-ARNT PASB-GST AlphaScreen artifact counter-screen, luminescence; AC50, µM (top dose mostly 68 µM), without a hit: at the top dose activity change, negative = signal decrease; 1,200 compounds, 50% hits;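 active means every separate test run was called active for a drop in luminescence, with AC50 within twice the top valid dose, actives reach about 71 µM in these data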
ARNT Alpha ctr-2 = AlphaScreen artifact flagged for ARNT-TACC3 inhibitors; shares compounds with ARNT TACC3 PPI; Dual-tagged His-ARNT PASB-GST AlphaScreen artifact counter-screen; AC50, µM; 45 compounds, 70% hits; AID 720564;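 active means luminescence drop, with half-maximal potency fitted within twice the sample's top valid dose, cut at about 70 µM in these data; inactive means the rest, including signal moving the wrong way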
* hit, by the source's call; i = inactive; ? = inconclusive; nt = no result given; + = active, no number; [ ] = remark or other dose. Most compounds without a hit are left out; they make up all but 2.1% or so of the library.

SMILES	CAL PDZ FP-1	ARNT TACC3 PPI	CAL PDZ FP-2	SR-BI DiI-HDL act	miR-122 sensor	SR-BI DiI inh	ARNT Alpha ctr-1	others
O=C(CN1C(=O)C2CCCCC2C1=O)Nc1nc(-c2ccccn2)cs1 (stereo not drawn)	-1	75*	-5	30	3	-30	52µM*
CCCN(C)C[C@@H]1Oc2ncc(-c3ccccc3)cc2C(=O)N([C@H](C)CO)C[C@H]1C	nt	nt	nt	nt	-12[16.7 µM]	nt	nt
C/C=C/c1ccc2c(c1)O[C@H](CN(C)C(=O)c1cccc(F)c1)[C@@H](C)CN([C@H](C)CO)S2(=O)=O	nt	6	nt	nt	9[16.7 µM]	nt	nt
CCNC(=O)C[C@H]1CC[C@@H]2[C@@H](COc3ccc(NC(=O)c4cscn4)cc3C(=O)N2C)O1	nt	nt	nt	nt	28[16.7 µM]	nt	nt
CC(C)Cc1nnc(NC(=O)c2cccc(S(=O)(=O)N3CCOCC3)c2)s1	-1	nt	-8	-57	nt	57	nt	ARNT Alpha ctr-2=i
Cc1[nH]n(-c2ccccc2)c(=O)c1C(c1ccc(C(=O)O)cc1)c1c(C)[nH]n(-c2ccccc2)c1=O	1	18*	1	7	nt	-7	-18%
C[C@@H]1CN([C@@H](C)CO)C(=O)c2cc(C3=CCCC3)cnc2O[C@H]1CN(C)Cc1cccnc1	nt	-3	nt	nt	nt	nt	nt
CC1CCN(S(=O)(=O)c2ccc(C(=O)Nc3nnc(-c4ccco4)o3)cc2)CC1	0	31	nt	nt	nt	1	nt	ARNT Alpha ctr-2=>136
CSc1ccc(-c2nnc(NC(=O)c3ccc(S(=O)(=O)N4CCC(C)CC4)cc3)o2)cc1	nt	nt	nt	nt	nt	nt	nt	ARNT Alpha ctr-2=59*
CN1CCN(c2ccc([N+](=O)[O-])cc2C(=O)c2ccc(Br)cc2)CC1	0	1	nt	-10	3	10	nt
O=C(N[C@@H]1CC[C@@H](CCn2cc(-c3ccccn3)nn2)O[C@@H]1CO)c1ccncc1	nt	77*	nt	nt	nt	nt	38µM*
Cc1ccc(-c2cc3nc(-c4ccccc4)cc(N4CCC5(CC4)OCCO5)n3n2)cc1	0	-14	21	-42	-4	42	nt
CCOc1ccc(N=C2SC(C(=O)Nc3ccccc3C#N)C(N)=C2C(=O)Nc2ccc(Cl)cc2)cc1 (stereo not drawn)	-2	3	0	-18	nt	18	nt
CO[C@H]1CN(C)C(=O)c2ccc(NC(C)=O)cc2OC[C@H](C)N(C(=O)CN2CCOCC2)C[C@H]1C	nt	-9	nt	nt	-3[16.7 µM]	nt	nt
NC1=C(c2ccc([N+](=O)[O-])cc2)C(=O)CO1	0	1	0	8	nt	-8	nt
C[C@@H]1CN([C@@H](C)CO)S(=O)(=O)c2ccc(-c3cccnc3)cc2O[C@H]1CN(C)C(=O)C1CC1	nt	nt	nt	nt	-4[16.7 µM]	nt	nt
COc1ccc(S(=O)(=O)N2CCOCC2)cc1NC(=O)Cc1c(Cl)cccc1Cl	0	4	4	-17	4	17	nt
COc1cc(C(=O)N/N=C/c2ccsc2C)cc(OC)c1OC	-2	-4	-3	-65	42	65	nt
O=C1CN(C(=O)COC(=O)c2ccc([N+](=O)[O-])o2)c2ccccc2N1	2	42*	0	-5	nt	5	-1%
CCN1[C@H](C(=O)OC)[C@@H](CO)[C@@H]2Cn3c(ccc(-c4cccc(C(=O)N(C)C)c4)c3=O)[C@@H]21	nt	27	nt	nt	3[16.7 µM]	nt	nt
CNc1oc(-c2ccc(OCc3ccccc3)cc2)nc1C#N	0	-9	-1	-30	-16	30	nt
O=Nc1ccc(O)c2ncccc12	-1	57*	3	nt	48	nt	69µM*
O=C(CSc1ccc(-c2ccccn2)nn1)Nc1nccs1	-2	61*	-5	nt	nt	nt	60µM*	ARNT Alpha ctr-2=4.7*
COCC(=O)Nc1nc2n(n1)C(c1ccccc1Cl)CC(c1ccc(OC)cc1)N2 (stereo not drawn)	-1	-12	-6	-8	-4	8	nt
COc1ccc(S(=O)(=O)N(C)C[C@H]2OCCCC[C@H](C)Oc3ccc(NS(=O)(=O)c4cccs4)cc3C(=O)N([C@H](C)CO)C[C@@H]2C)cc1	nt	2	nt	nt	-2[16.7 µM]	nt	nt
SMILES	CAL PDZ FP-1	ARNT TACC3 PPI	CAL PDZ FP-2	SR-BI DiI-HDL act	miR-122 sensor	SR-BI DiI inh	ARNT Alpha ctr-1	others
N=C1/C(=C\c2ccc(-c3cccc(Cl)c3)o2)C(=O)N=C2SC=C(c3ccccc3)N12	-3	-1	-1	nt	nt	nt	nt
CN(C(=O)c1cccc(NC(=O)Cc2ccc(NC(=O)C3CCCN(C(=O)C4CCCC4)C3)cc2)c1)C1CCCC1 (stereo not drawn)	1	-1	-6	-68	0	68	nt
C[C@H]1CN([C@@H](C)CO)C(=O)c2cc(NS(=O)(=O)c3ccc(Cl)cc3)ccc2O[C@H]1CN(C)S(=O)(=O)c1ccc(F)cc1	nt	21	nt	nt	1[16.7 µM]	nt	nt
CCOC(=O)c1[nH]c2c(c1C)C(=O)CC(c1ccco1)C2 (stereo not drawn)	-1	-3	nt	-57	?	57	nt
O=C(Nc1ncc(-c2ccccc2)o1)c1cc(-c2ccccc2)on1	nt	nt	nt	nt	nt	nt	-4%[38 µM]
O=C(C[C@@H]1CC[C@@H]2[C@H](COC[C@@H](O)CN2C(=O)Nc2cccc(F)c2)O1)NCCCN1CCOCC1	nt	-2	nt	nt	-2[16.7 µM]	nt	nt
C[C@H](CO)N1C[C@H](C)[C@@H](CN(C)C(=O)Nc2cc(F)ccc2F)Oc2cc(/C=C/c3ccccc3)ccc2S1(=O)=O	nt	0	nt	nt	34[16.7 µM]	nt	nt
Cc1ccccc1CNC(=O)c1cc(-c2ccccc2)on1	nt	nt	nt	nt	nt	nt	2%[38 µM]
N/C(=N\OC(=O)c1cccc(Br)c1)c1ccccn1	-2	-10	-10	nt	22	6	nt
CCCCOc1ccc(C(=O)NCC(=O)NCc2ccncc2)cc1	0	-22	-2	-1	-11	1	nt
CC(=O)Nc1nc2c(s1)CCc1ccccc1-2	0	0	-6	-7	4	7	nt
COc1ccc2[nH]c(C(=O)N/N=C/c3ccccc3OC)cc2c1	0	4	-1	nt	8	nt	nt
O=C(NC1Cc2ccccc2C1)[C@H]1N[C@H]2c3cccc(=O)n3C[C@H]2[C@@H]1CO	nt	+	nt	nt	nt	nt	-6%[38 µM]
CC(=O)Nc1cccc(C(=O)O)n1	-2	59*	0	15	nt	-15	-20%
Cc1ccc2ccc3cccnc3c2n1	nt	74*	8	12	nt	-12	51µM*
CNC[C@@H]1OCCCC[C@H](C)Oc2ccc(NC(=O)Nc3cccc4ccccc34)cc2C(=O)N([C@H](C)CO)C[C@@H]1C	nt	nt	nt	nt	-1[16.7 µM]	nt	nt
O=C(CSc1nnc(N2CCCC2)n1-c1cccc(Cl)c1)N1CCN(c2ccccn2)CC1	nt	nt	nt	nt	-16	nt	nt
COc1ccc(N(C(=O)c2ccco2)C(C(=O)NC2CCCC2)c2cccs2)cc1 (stereo not drawn)	0	0	-5	-27	-4	27	nt

Screening data deposited in PubChem by Broad Institute.
